Assay [1] has as its target T1, B2 bradykinin receptor (Homo sapiens, UniProt P30411).
T1 sequence (P30411 whole entry): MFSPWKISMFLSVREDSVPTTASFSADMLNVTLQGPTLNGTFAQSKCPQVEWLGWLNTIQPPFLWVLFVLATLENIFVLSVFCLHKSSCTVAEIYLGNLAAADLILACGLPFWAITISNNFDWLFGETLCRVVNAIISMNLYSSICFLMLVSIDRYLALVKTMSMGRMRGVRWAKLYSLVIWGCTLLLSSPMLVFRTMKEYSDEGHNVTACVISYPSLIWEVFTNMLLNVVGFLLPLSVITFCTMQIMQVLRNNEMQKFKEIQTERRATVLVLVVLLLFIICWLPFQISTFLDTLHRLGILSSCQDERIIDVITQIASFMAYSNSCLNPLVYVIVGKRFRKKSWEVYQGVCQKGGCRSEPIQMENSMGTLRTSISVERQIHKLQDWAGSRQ
Kind of assay: In vitro inhibitory activity towards human bradykinin receptor B2 expressed in CHO cells using [3H]BK (1.0 nM) as a radioligand. The assay is classed as cell-based. A digest of the protocol:
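Stably transfected CHO (dhfr-) cells seeded at 3.0 × 10^4 cells/well, cultured 1 day, then incubated with test compounds for 2 h at 4 °C. Binding buffer was HEPES/N-methyl-D-glucamine pH 7.2 with bacitracin, enalaprilat and BSA. Cells solubilized in SDS/NaOH and counted by scintillation; nonspecific binding with 1 μM unlabeled BK. Run three times.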

Assay [2] has as its target T2, B2 bradykinin receptor (Cavia porcellus, UniProt O70526).
T2 sequence (O70526 whole entry): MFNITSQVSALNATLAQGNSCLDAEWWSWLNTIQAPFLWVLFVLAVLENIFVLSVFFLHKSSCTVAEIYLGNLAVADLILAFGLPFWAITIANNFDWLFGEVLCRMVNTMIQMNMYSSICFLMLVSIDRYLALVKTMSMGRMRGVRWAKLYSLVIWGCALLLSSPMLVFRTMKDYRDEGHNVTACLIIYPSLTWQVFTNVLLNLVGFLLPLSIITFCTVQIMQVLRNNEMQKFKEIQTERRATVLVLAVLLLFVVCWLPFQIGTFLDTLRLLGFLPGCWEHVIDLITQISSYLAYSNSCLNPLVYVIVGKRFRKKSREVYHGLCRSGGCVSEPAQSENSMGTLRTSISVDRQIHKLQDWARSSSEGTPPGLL
Kind of assay: In vitro inhibitory activity towards bradykinin receptor B2 using [3H]BK (0.06 nM) as a radioligand in guinea pig ileum membrane preparation. The assay is classed as cell membranes. A digest of the protocol:
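Ileal membranes from male Hartley guinea pigs, prepared in TES/1,10-phenanthroline pH 6.8 with 100000 g pellet. Membranes (0.2 mg protein/mL) incubated with [3H]BK and varying compound concentrations 60 min at room temperature in binding buffer with bacitracin, DTT, captopril, BSA. Filter harvest, scintillation counting; nonspecific with 1 μM BK. IC50 as mean of ≥3 determinations.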

Assay [3] has as its system Cavia porcellus. Kind of assay: Compound was evaluated for percentage inhibition against BK-induced bronchoconstriction in anesthetized guinea pig, intravenously at a concentration of 1 mg/kg. The assay is classed as functional. Particulars: route intravenous. The method in brief:
(§1)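 Male Hartley guinea pigs (470-750 g), fasted overnight, pentobarbital 30 mg/kg ip, tracheal and jugular cannulation, ventilated 10 mL/kg at 60 breaths/min; alcuronium 0.5 mg/kg iv, propranolol 10 mg/kg sc. BK 5 μg/kg iv; compound in 5% citric acid iv 25 min later, BK repeated 5 min after drug. Peak insufflation pressure rise (Konzett-Rossler); % inhibition vs vehicle, n=3-4.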

The test system of assay [4] is Cavia porcellus. Kind of assay: Compound was evaluated for percentage inhibition against BK-induced bronchoconstriction in anesthetized guinea pig, intravenously at a concentration of 10 mg/kg. The assay is classed as functional. Particulars: route intravenous. The method in brief:
as §1

SMILES strings stand for the structures.

In general, IC50 refers to the midpoint of a concentration-inhibition curve. A higher IC50 goes with a need for much substance. As for `CNC(=O)c1ccc(/C=C/C(=O)NCC(=O)N(C)c2ccc(Cl)c(COc3cccc4c(-n5ccnc5)cc(C)nc34)c2Cl)cc1`, the IC50 in assay [1] came to 0.28 nM; in assay [2] it was 3.7 nM.
For the compound `Cc1cc(-n2cccn2)c2cccc(OCc3c(Cl)ccc(N(C)C(=O)CNC(=O)/C=C/c4ccc(C(=O)N(C)C)cc4)c3Cl)c2n1`, the IC50 in assay [1] was found to be 0.18 nM; in assay [2] it was 3.3 nM.
For `Cc1cc(-n2ccnc2)c2cccc(OCc3c(Cl)ccc(-n4cccc4CNC(=O)/C=C/c4ccc(C(=O)NCc5ccccn5)cc4)c3Cl)c2n1` the same measures were 0.43 nM and 6 nM.
Taken in the same sequence, the figures for `CNC(=O)c1ccc(/C=C/C(=O)NCC(=O)N(C)c2ccc(C)c(COc3cccc4c(-c5ccccc5)cc(C)nc34)c2C)cc1` were 1 nM and 3.1 nM.
For `Cc1cc(N(C)C)c2cccc(OCc3c(Cl)ccc(N(C)C(=O)CNC(=O)/C=C/c4ccc(C(=O)N(C)C)cc4)c3Cl)c2n1` the same measures were 2.1 nM and 2.9 nM.
As for `CNC(=O)c1ccc(/C=C/C(=O)NCC(=O)N(C)c2ccc(Cl)c(COc3cccc4c(-n5cncn5)cc(C)nc34)c2Cl)cc1`, the figures for the half-inhibitory concentration (IC50) in assay [1] and in assay [2] were 0.23 nM and 4.4 nM, respectively.
As usually defined, the inhibition in vivo is how much of the control response was suppressed. A lower inhibition in vivo goes with a response near the control. In turn, `N=C(N)NCCC[C@@H](N)C(=O)N[C@@H](CCCNC(=N)N)C(=O)N1CCC[C@H]1C(=O)N1C[C@H](O)C[C@H]1C(=O)NCC(=O)N[C@@H](Cc1cccs1)C(=O)N[C@@H](CO)C(=O)N1Cc2ccccc2C[C@@H]1C(=O)N1[C@H](C(=O)N[C@@H](CCCNC(=N)N)C(=O)O)C[C@@H]2CCCC[C@@H]21` [ICATIBANT] gave an inhibition in vivo at 1 mg/kg in assay [3] of 63.4%.
For `Cc1cc(-n2ccnc2)c2cccc(OCc3c(Cl)ccc(N(C)C(=O)CNC(=O)/C=C/c4ccc(C(=O)Nc5ccncc5)cc4)c3Cl)c2n1`, the 50% inhibitory concentration (IC50) in assay [1] is 0.42 nM; in assay [2], 17 nM.
Taken in the same sequence, the figures for `CNC(=O)c1ccc(/C=C/C(=O)NCC(=O)N(C)c2ccc(Cl)c(COc3cccc4c(-n5cccn5)cc(C)nc34)c2Cl)cc1` were 0.17 nM and 2.7 nM.
For `Cc1cc(-n2ccnc2)c2cccc(OCc3c(Cl)ccc(N(C)C(=O)CNC(=O)Nc4cccc(C(=O)Nc5ccncc5)c4)c3Cl)c2n1`, the IC50 was 0.23 nM in assay [1] and 6.6 nM in assay [2]. The compound also had an inhibition in vivo at 10 mg/kg in assay [4] of 56.8%.
Turning to `Cc1cc(-n2ccnn2)c2cccc(OCc3c(Cl)ccc(N(C)C(=O)CNC(=O)/C=C/c4ccc(C(=O)N(C)C)cc4)c3Cl)c2n1`, the IC50 in assay [1] amounted to 0.28 nM; in assay [2] it was 9.1 nM.
Taken in the same sequence, the figures for `Cc1cc(-n2ccnc2)c2cccc(OCc3c(Cl)ccc(N(C)C(=O)CNC(=O)/C=C/c4ccc(C(=O)N(C)C)cc4)c3Cl)c2n1` were 0.35 nM and 4.3 nM.
`Cc1cc(-n2ccnc2)c2cccc(OCc3c(Cl)ccc(-n4cccc4CNC(=O)/C=C/c4ccc(C(=O)N(C)C)cc4)c3Cl)c2n1`: the half-maximal inhibitory concentration (IC50) was 0.26 nM in assay [1] and 3 nM in assay [2]. Besides, the inhibition in vivo at 1 mg/kg in assay [3] stood at 46%.
In the case of `CNC(=O)c1ccc(/C=C/C(=O)NCC(=O)N(C)c2ccc(Cl)c(COc3cccc4c(N(C)C)cc(C)nc34)c2Cl)cc1`, the figures for the IC50 in assay [1] and in assay [2] were 3.2 nM and 1.8 nM, respectively.

For the origin of these results see ChEMBL document CHEMBL1149113 (J Med Chem, 2004).
